Data on eight compounds can be found in ChEMBL document CHEMBL1146533, “Antimicrobial and antiparasitic (+)-trans-hexahydrodibenzopyrans and analogues from Machaerium multiflorum” (J Nat Prod, 2003).

One may read the MIC as the least concentration at which growth counts as inhibited. Broadly, the MBC is the smallest concentration meeting the test's criterion for killing. Broadly, the IC50 is the concentration at which inhibition is half-maximal. For orientation: IC90 means the concentration at which the effect reaches the 90% level.

Each structure is given as a SMILES string. In brackets after ≈: the same amount, converted by molar mass. Activity calls are given as the source filed them.

Data set [1] has as its system Aspergillus fumigatus. The data set is described as follows: Antimicrobial activity against Aspergillus fumigatus ATCC 90906 by modified NCCLS method. Type of data set: functional, organism-based.
For a further data set, the system named is Cryptococcus neoformans. Description: Antimicrobial activity against Cryptococcus neoformans ATCC 90113 by modified NCCLS method. Type of data set: functional, organism-based.
The test system of data set [2] is Candida albicans. The data set is described as follows: Antimicrobial activity against Candida albicans ATCC 90028 by modified NCCLS method. Type of data set: functional, organism-based.
For data set [3], the system named is Staphylococcus aureus. Description: Antimicrobial activity against methicillin-resistant Staphylococcus aureus ATCC 43300 by modified NCCLS method. Type of data set: functional, organism-based.
In data set [4] the test system is Staphylococcus aureus. Description: Antimicrobial activity against Staphylococcus aureus ATCC 29213 by modified NCCLS method. Type of data set: functional, organism-based.
For data set [5], the system named is Mycobacterium intracellulare. The data set is described as follows: Antimicrobial activity against Mycobacterium intracellular by Alamar blue assay. Type of data set: functional, organism-based. Background: Resazurin is reduced to fluorescent resorufin, in cell work by metabolically active cells.
Data set [6] has as its system Mycobacterium intracellulare. The data set is described as follows: Antimicrobial activity against Mycobacterium intracellular at 50 ug/mL by Alamar blue assay. Type of data set: functional.
Data set [7] deals with Candida albicans. Description: Antifungal activity against Candida albicans ATCC 90028 at 50 ug/mL by modified NCCLS method. Type of data set: functional, organism-based.
Data set [8] concerns Aspergillus fumigatus. The data set is described as follows: Antimicrobial activity against Aspergillus fumigatus ATCC 90906 at 50 ug/mL by modified NCCLS method. Type of data set: functional, organism-based.
Data set [9] can be described thus: Selectivity index, ratio of IC50 for african green monkey (Cercopithecus aethiops) Vero cells to IC50 for chloroquine-sensitive Plasmodium falciparum D6. Type of data set: toxicity, cell-based. Particulars: read-out: Ratio IC50. A digest of the protocol: (§1)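 Selectivity index calculated as IC50 in Vero cells divided by IC50 against P. falciparum.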
The nature of data set [10]: Selectivity index, ratio of IC50 for african green monkey (Cercopithecus aethiops) Vero cells to IC50 for chloroquine-sensitive Plasmodium falciparum W2. Type of data set: toxicity, cell-based. Particulars: read-out: Ratio IC50. A digest of the protocol: as §1
The test system of data set [11] is Plasmodium falciparum. The data set is described as follows: Antimalarial activity against chloroquine-resistant Plasmodium falciparum W2. Type of data set: functional, organism-based.
Another data set relates to Vero. The data set is described as follows: Cytotoxicity against african green monkey Vero cells at 4.7 ug/mL. Type of data set: cell-based. Particulars: chlorocebus sabaeus.
A further data set has as its system Leishmania donovani. Description: Antileishmanial activity against Leishmania donovani promastigotes after 72 hrs. Type of data set: functional, organism-based.
Data set [12] relates to Plasmodium falciparum. Description: Antimalarial activity against chloroquine-sensitive Plasmodium falciparum D6. Type of data set: functional, organism-based.

For the compound `C[C@@H]1[C@H](O)[C@@H](C)/C=C/C=C/C=C/C=C/C=C/C=C/C=C/[C@H](O[C@@H]2O[C@H](C)[C@@H](O)[C@H](N)[C@@H]2O)C[C@@H]2O[C@](O)(C[C@@H](O)C[C@@H](O)[C@H](O)CC[C@@H](O)C[C@@H](O)CC(=O)O[C@H]1C)C[C@H](O)[C@H]2C(=O)O` [AMPHOTERICIN B], the minimal inhibitory concentration (MIC) against Aspergillus fumigatus [1] turned out to be 1.25 µg/mL (≈ 1.35 µM); against Cryptococcus neoformans it was 0.63 µg/mL (≈ 0.682 µM); in the data set on Candida albicans [2] it was 0.31 µg/mL (≈ 0.335 µM).

`O=C(O)c1cn(C2CC2)c2cc(N3CCNCC3)c(F)cc2c1=O` [CIPROFLOXACIN]: in the data set on Staphylococcus aureus [3], the minimal bactericidal concentration (MBC) was 0.31 µg/mL (≈ 0.936 µM) and 0.31 µg/mL (≈ 0.936 µM) was the least that counted as inhibitory (MIC). The compound further returned a 50% inhibitory concentration (IC50) in the data set with Staphylococcus aureus [4] of 0.15 µg/mL (≈ 0.453 µM). In data set [5], this compound gave a concentration for half-maximal inhibition (IC50) of 0.45 µg/mL (≈ 1.36 µM) and an MIC of 0.63 µg/mL (≈ 1.9 µM).

`C=C(C)[C@H]1CC[C@H](C)C[C@@H]1c1c(O)cc(/C=C/c2ccccc2)cc1O` [MACHAERIDIOL A]: the MIC against Aspergillus fumigatus [1] was 12.5 µg/mL (≈ 35.9 µM); in the data set on Staphylococcus aureus [3] it was 1.56 µg/mL (≈ 4.48 µM); in the data set with Staphylococcus aureus [4] it was 1.56 µg/mL (≈ 4.48 µM); in the data set on Candida albicans [2] it was 50 µg/mL (≈ 143 µM); in [5] it was 12.5 µg/mL (≈ 35.9 µM). Moreover, the half-maximal inhibitory concentration (IC50) with Staphylococcus aureus [3] amounted to 1 µg/mL (≈ 2.87 µM); with Cryptococcus neoformans, 15 µg/mL (≈ 43 µM); with Staphylococcus aureus [4], 1 µg/mL (≈ 2.87 µM); with Candida albicans [2], 3.5 µg/mL (≈ 10 µM); in [5] it was 7 µg/mL (≈ 20.1 µM). In addition, the results for the minimal bactericidal concentration (MBC) (in the data set on Staphylococcus aureus [3]; in [6]; in the data set with Staphylococcus aureus [4]) were 3.13 µg/mL (≈ 8.98 µM), 50 µg/mL (≈ 143 µM) and 3.13 µg/mL (≈ 8.98 µM), respectively. In addition, the result in the data set with Cryptococcus neoformans, in the data set with Candida albicans [7] and with Aspergillus fumigatus [8] was inactive.

Turning to `C=C(C)[C@H]1CC[C@H](C)C[C@@H]1c1c(O)cc(/C=C/c2ccccc2O)cc1O` [MACHAERIDIOL B], the minimum inhibitory concentration (MIC) with Aspergillus fumigatus [1] was determined as 10 µg/mL (≈ 27.4 µM); with Staphylococcus aureus [3], 6.25 µg/mL (≈ 17.1 µM); in the data set with Staphylococcus aureus [4], 6.25 µg/mL (≈ 17.1 µM); against Candida albicans [2], 6.25 µg/mL (≈ 17.1 µM). The values for the selectivity ratio in [9] and in data set [10] were more than 7.4 and more than 22, respectively. For the same compound, the IC50 in the data set with Staphylococcus aureus [3] stood at 2 µg/mL (≈ 5.49 µM); in the data set with Cryptococcus neoformans it was 3.5 µg/mL (≈ 9.6 µM); in the data set on Plasmodium falciparum [11], 0.22 µg/mL (≈ 0.604 µM); in the data set with Staphylococcus aureus [4], 2.6 µg/mL (≈ 7.13 µM); in the data set with Candida albicans [2], 2 µg/mL (≈ 5.49 µM); in the data set on Leishmania donovani, 0.9 µg/mL (≈ 2.47 µM). Further, the IC50 in the data set with Plasmodium falciparum [12] was found to be 0.64 µg/mL (≈ 1.76 µM). Besides, the MBC against Staphylococcus aureus [3] and against Staphylococcus aureus [4] was 6.25 µg/mL (≈ 17.1 µM) in each case. Further, the result (in the data set with Candida albicans [7]; in the data set with Aspergillus fumigatus [8]; in [5]) was inactive. Also, the Activity result with Vero is on record as “Non-toxic”. In the data set on Leishmania donovani, this compound gave an IC90 of 8 µg/mL (≈ 21.9 µM).

For the compound `C=C(C)[C@H]1CC[C@H](C)C[C@@H]1c1c(O)cc(-c2cc3ccccc3o2)cc1O` [MACHAERIDIOL C], the result (with Aspergillus fumigatus [1]; in data set [6]) was inactive. For the same compound, the selectivity ratio was more than 1.4 in data set [9] and more than 1.9 in [10]. For the same compound, the IC50 with Staphylococcus aureus [3] is 3.5 µg/mL (≈ 9.66 µM); with Cryptococcus neoformans, 25 µg/mL (≈ 69 µM); in the data set with Plasmodium falciparum [11], 2.5 µg/mL (≈ 6.9 µM); with Staphylococcus aureus [4] it was 3 µg/mL (≈ 8.28 µM); in the data set with Candida albicans [2] it was 45 µg/mL (≈ 124 µM); with Leishmania donovani, 3 µg/mL (≈ 8.28 µM). Further, the IC50 in the data set on Plasmodium falciparum [12] was found to be 3.3 µg/mL (≈ 9.1 µM); in data set [5], 10 µg/mL (≈ 27.6 µM). Moreover, the MBC against Staphylococcus aureus [3] and in the data set with Staphylococcus aureus [4] was 12.5 µg/mL (≈ 34.5 µM) each time. The minimal inhibitory concentration (MIC) in the data set with Staphylococcus aureus [3] came out at 6.25 µg/mL (≈ 17.2 µM); against Staphylococcus aureus [4], 6.25 µg/mL (≈ 17.2 µM); in data set [5], 25 µg/mL (≈ 69 µM). Further, the Activity entry in the data set on Vero is given as “Non-toxic”. The compound also returned an IC90 with Leishmania donovani of 10 µg/mL (≈ 27.6 µM).

With `C[C@H]1CC[C@H]2[C@H](C1)c1c(O)cc(/C=C/c3ccccc3O)cc1OC2(C)C` [MACHAERIOL C], the values for the MIC against Aspergillus fumigatus [1], against Staphylococcus aureus [3] and in the data set with Staphylococcus aureus [4] were 100 µg/mL (≈ 274 µM), 1.56 µg/mL (≈ 4.28 µM) and 1.56 µg/mL (≈ 4.28 µM), respectively. For the same compound, the selectivity ratio in [9] came out at 1.6; in data set [10] it was 1.3. Besides, the half-maximal inhibitory concentration (IC50) in the data set with Staphylococcus aureus [3] was 0.7 µg/mL (≈ 1.92 µM); in the data set with Cryptococcus neoformans, 40 µg/mL (≈ 110 µM); with Plasmodium falciparum [11], 3.7 µg/mL (≈ 10.2 µM); in the data set with Staphylococcus aureus [4] it was 0.65 µg/mL (≈ 1.78 µM); with Candida albicans [2], 20 µg/mL (≈ 54.9 µM); in the data set on Leishmania donovani it was 6 µg/mL (≈ 16.5 µM). The results for the concentration for half-maximal inhibition (IC50) (in the data set with Plasmodium falciparum [12]; in data set [5]) were 3 µg/mL (≈ 8.23 µM) and 20 µg/mL (≈ 54.9 µM), respectively. Further, the MBC against Staphylococcus aureus [3] is 12.5 µg/mL (≈ 34.3 µM); in the data set with Staphylococcus aureus [4] it was 6.25 µg/mL (≈ 17.1 µM). In addition, the outcome with Aspergillus fumigatus [8] was inactive. In addition, in the data set on Vero, the Activity entry is on record as “Non-toxic”. Further, the 90% effect level in the data set on Leishmania donovani (IC90) was put at 12 µg/mL (≈ 32.9 µM).

`C[C@@H]1C[C@@H]2c3c(O)cc(-c4cc5ccccc5o4)cc3OC(C)(C)[C@H]2C[C@H]1O` [MACHAERIOL D]: the result (with Aspergillus fumigatus [1]; in the data set on Staphylococcus aureus [3]; in the data set with Cryptococcus neoformans; in the data set with Candida albicans [2]; in [5]) was inactive. The IC50 in the data set with Staphylococcus aureus [3] came to 30 µg/mL (≈ 79.3 µM); in the data set with Staphylococcus aureus [4], 25 µg/mL (≈ 66.1 µM). Also, inhibition of growth against Staphylococcus aureus [4] (MIC) required 50 µg/mL (≈ 132 µM).

Regarding `N=C(N)c1ccc(OCCCCCOc2ccc(C(=N)N)cc2)cc1` [PENTAMIDINE], in the data set on Leishmania donovani, the IC50 came to 0.42 µg/mL (≈ 1.23 µM) and the IC90 worked out at 1.5 µg/mL (≈ 4.41 µM).
